The text below walks through data of ChEMBL document CHEMBL3860086, “Antivirulence C-Mannosides as Antibiotic-Sparing, Oral Therapeutics for Urinary Tract Infections” (J Med Chem, 2016).

Activity calls are given as the source filed them. The calls are words filed in the database; no cut-off is given here.

The target in data set [1] is Type 1 fimbrin D-mannose specific adhesin (Escherichia coli K-12) (UniProt P08191). As to the kind of experiment: Inhibition of Escherichia coli UTI89 FimH assessed as decrease in hemagglutination of guinea pig red blood cells after 4 to 18 hrs. The method, boiled down: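 Hemagglutination inhibition with clinical UPEC strain UTI89 and guinea pig red blood cells, run per an earlier described protocol.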

For data set [2] the target is unchanged. As to the kind of experiment: Binding affinity to Escherichia coli UTI89 FimH lectin domain at 100 uM after 30 mins by SYPRO Orange-staining-based differential scanning fluorimetry. The method in brief:
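Thermal shift (DSF) binding with FimH lectin domain (FimHL) at 10 μM, with or without 100 μM mannoside; otherwise run per an earlier described method.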

Data set [3] in a line: Drug uptake in C3H/HeN mouse urine at 50 mg/kg, po administered through gavage after 1 hr by LC-MS/MS analysis. Format: ADME, organism-based. To be noted: in vivo. The method in brief: (§1)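 Mouse urine PK: C3H/HeN mice given 100 μL of 10 mg/mL mannoside in 10% cyclodextrin (50 mg/kg) by oral gavage. Urine sampled at several time points over 8 h and mannoside quantified by HPLC and mass spectrometry.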

The nature of data set [4]: Drug uptake in C3H/HeN mouse urine at 50 mg/kg, po administered through gavage after 8 hrs by LC-MS/MS analysis. Format: ADME, organism-based. The conditions noted are these: read-out: Drug uptake. The method in brief:
as §1

Data set [5] can be described thus: Clearance in Sprague-Dawley rat at 3 mg/kg, iv after 5 mins to 24 hrs by LC-MS/MS analysis. It is filed as ADME, organism-based. To be noted: in vivo. The method, boiled down: (§2)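 Rat plasma PK: mannoside concentrations in plasma followed after either a 10 mg/kg oral dose or a 3 mg/kg intravenous dose.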
Data set [6] is described as follows: Ratio of drug level in C3H/HeN mouse urine to IC50 for Escherichia coli UTI89 FimH-mediated biofilm formation.
In data set [7] the test system is Escherichia coli. Description: Antibacterial activity against Escherichia coli UTI89 with kanamycin cassette inserted in chromosome in C3H/HeN mouse acute cystitis model assessed as decrease in bacterial burden in urinary bladder at 25 mg/kg, po administered 30 mins prior to infection measured at 6 hrs post infection relative to control. It is filed as functional. The method in brief: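 Female C3H/HeN mice (6–8 weeks) get 25 mg/kg mannoside by mouth in 10% cyclodextrin 30 min before infection. Infection is transurethral: 50 μL of 1–2 × 10^7 UTI89KAN under isoflurane. The inoculum is grown type 1-inducing (2 × 24 h static LB, 37 °C), washed and resuspended in PBS. At 6 h, bladders are homogenized, serially diluted and plated on LB with 50 μg/mL kanamycin for CFU.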

Data set [8] can be described thus: Volume of distribution at steady state in Sprague-Dawley rat at 3 mg/kg, iv after 5 mins to 24 hrs by LC-MS/MS analysis. Format: ADME, organism-based. The conditions noted are these: in vivo. The method, boiled down: as §2
A short description of data set [9]: Oral bioavailability in Sprague-Dawley rat at 10 mg/kg after 15 mins to 24 hrs by LC-MS/MS analysis. Format: ADME, organism-based. The conditions noted are these: in vivo. The method, boiled down:
as §2

Data set [10] can be described thus: Half life in simulated gut fluid (unknown origin). It is filed as ADME. The method, boiled down:
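Stability is measured in simulated gut fluid at pH 1.2.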

Data set [11] can be described thus: Half life in liver microsomes (unknown origin). It is filed as ADME.
Data set [12] relates to Escherichia coli. Description: Antibacterial activity against Escherichia coli UTI89 with kanamycin cassette inserted in chromosome in C3H/HeN mouse chronic cystitis model assessed as decrease in bacterial burden in urinary bladder at 25 mg/kg, po administered 14 days post infection measured at 12 hrs post dose relative to control. Format: functional. The method in brief: (§3)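 Female C3H/HeN mice (6–8 weeks) are infected transurethrally under isoflurane with 1–2 × 10^8 UTI89KAN (type 1-induced, PBS-washed) in 50 μL. Urine titers at day 12 select chronic infection (≥10^5). At 2 weeks, mice get oral gavage of 100 μL mannoside in 10% cyclodextrin. At set times, bladders are homogenized, serially diluted and plated on kanamycin LB for CFU.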

Data set [13] has as its system Escherichia coli. As to the kind of experiment: Antibacterial activity against Escherichia coli UTI89 with kanamycin cassette inserted in chromosome in C3H/HeN mouse chronic cystitis model assessed as decrease in bacterial burden in urinary bladder at 50 mg/kg, po administered 14 days post infection measured at 2 hrs post dose (reference value: 10^7 CFU). It is filed as functional. The method in brief:
as §3

Data set [14] concerns Escherichia coli. Description: Antibacterial activity against Escherichia coli UTI89 with kanamycin cassette inserted in chromosome in C3H/HeN mouse chronic cystitis model assessed as decrease in bacterial burden in urinary bladder at 50 mg/kg, po administered 14 days post infection measured at 6 hrs post dose (reference value: 10^7 CFU). Format: functional. The method in brief:
as §3

Data set [15] relates to Escherichia coli. As to the kind of experiment: Antibacterial activity against Escherichia coli UTI89 with kanamycin cassette inserted in chromosome in C3H/HeN mouse chronic cystitis model assessed as decrease in bacterial burden in urinary bladder at 50 mg/kg, po administered 14 days post infection measured at 12 hrs post dose (reference value: 10^7 CFU). It is filed as functional. The method in brief:
as §3

Data set [16] can be described thus: Ratio of drug level in C3H/HeN mouse urine to EC90 for Escherichia coli UTI89 FimH-mediated hemagglutination of guinea pig red blood cells.

Chain of Type 1 fimbrin D-mannose specific adhesin (Escherichia coli K-12) (P08191 whole entry): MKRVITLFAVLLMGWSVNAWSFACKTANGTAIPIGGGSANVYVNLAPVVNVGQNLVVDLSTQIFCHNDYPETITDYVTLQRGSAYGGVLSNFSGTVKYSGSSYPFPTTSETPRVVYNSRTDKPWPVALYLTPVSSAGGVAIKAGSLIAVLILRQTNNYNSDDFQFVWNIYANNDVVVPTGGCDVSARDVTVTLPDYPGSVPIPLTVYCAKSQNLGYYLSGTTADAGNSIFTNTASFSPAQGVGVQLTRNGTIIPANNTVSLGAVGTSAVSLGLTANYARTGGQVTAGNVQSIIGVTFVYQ

Consider `COC(=O)c1cccc(-c2ccc(S[C@H]3O[C@H](CO)[C@@H](O)[C@H](O)[C@@H]3O)cc2)c1`, for which the EC90 in data set [1] came out at 4000 nM.
With `Cc1cc(-c2cccc3cnccc23)ccc1O[C@H]1O[C@H](CO)[C@@H](O)[C@H](O)[C@@H]1O`, the EC90 in [1] is 62 nM. Besides, in [2], the Tm is 75 °C.
Consider `CNC(=O)c1cccc(-c2ccc(O[C@H]3O[C@H](CO)[C@@H](O)[C@H](O)[C@@H]3O)c(C)c2)c1`, for which the EC90 in data set [1] is 62 nM. Besides, in [2], the Tm amounted to 74.5 °C. Besides, the Drug uptake result in data set [3] is on record as “Active”. For the same molecule, in data set [4], the concentration at 8 h worked out at 1 µM. In data set [5], the clearance was found to be 98.4 mL/min/kg. In addition, the Ratio in data set [6] was over 10.
For the molecule `Cc1cc(-c2ccc3c(c2)C(=O)NCC3)ccc1[C@@H](O)[C@H]1O[C@H](CO)[C@@H](O)[C@H](O)[C@@H]1O`, the EC90 in data set [1] stood at 6 nM. For the same molecule, in data set [2], the Tm was found to be 76.5 °C. For the same molecule, the result in the data set on Escherichia coli [7] was Active.
For the molecule `Cc1cc(-c2ccc3cc[nH]c(=O)c3c2)ccc1O[C@H]1O[C@H](CO)[C@@H](O)[C@H](O)[C@@H]1O`, in [1], the 90% effect concentration (EC90) was determined as 31 nM. Further, the Tm in [2] was determined as 75.4 °C. The same molecule registered a clearance in data set [5] of 408 mL/min/kg. This molecule showed a Vdss in [8] of 6.7 L. In data set [9], this molecule displayed an F of 7%. The half-life in data set [10] and in [11] was over 2 h in each case. Besides, in the data set on Escherichia coli [7], the “fold change (FC)” value is reported as 2.
Regarding `Cc1cc(-c2ccc3c(c2)C(=O)NCC3)ccc1O[C@H]1O[C@H](CO)[C@@H](O)[C@H](O)[C@@H]1O`, the 90% effect concentration (EC90) in data set [1] was determined as 32 nM. Moreover, the Tm in data set [2] amounted to 75 °C.
For `CNC(=O)c1cccc(-c2ccc(O[C@H]3O[C@H](COC(C)=O)[C@@H](OC(C)=O)[C@H](OC(C)=O)[C@@H]3OC(C)=O)c(C)c2)c1`, the concentration at 8 h in data set [4] stood at 20 µM. Also, the outcome in the data set on Escherichia coli [7] and in the data set with Escherichia coli [12] was Active. Moreover, the Ratio in data set [6] is over 10.
Consider `CNC(=O)c1cc(C(=O)NC)cc(-c2ccc(O[C@H]3O[C@H](CO)[C@@H](O)[C@H](O)[C@@H]3O)c(C)c2)c1`, for which the 90% effect concentration (EC90) in data set [1] turned out to be 16 nM. In data set [3], the Drug uptake result is “Active”. Also, the half-life in [10] and in data set [11] was over 2 h in each case. Moreover, in data set [6], the Ratio is over 10. In addition, the Activity with Escherichia coli [13] turned out to be 100000 CFU; in the data set on Escherichia coli [14], 10000 CFU; in the data set on Escherichia coli [15] it was 100000 CFU. Moreover, in the data set on Escherichia coli [12], the result was Active.
`CNC(=O)c1cccc(-c2ccc([C@H](O)[C@H]3O[C@H](CO)[C@@H](O)[C@H](O)[C@@H]3O)c(C)c2)c1`: the 90% effect concentration (EC90) in [1] was 24000 nM. In addition, the Tm in [2] came out at 66.4 °C.
Taken in the same sequence, the figures for `Cc1cc(-c2cccc3cnccc23)ccc1[C@@H](O)[C@H]1O[C@H](CO)[C@@H](O)[C@H](O)[C@@H]1O` were 125 nM and 74.6 °C.
On the same counts, the results for `CNC(=O)c1cccc(-c2ccc(O[C@H]3O[C@H](CO)[C@@H](O)[C@H](O)[C@@H]3O)cc2)c1` are 500 nM and 73.2 °C.
On to `Cc1cc(-c2ccc3ccnc(N)c3c2)ccc1O[C@H]1O[C@H](CO)[C@@H](O)[C@H](O)[C@@H]1O`, for which the 90% effect concentration (EC90) in [1] is 20 nM. Moreover, in data set [2], the Tm was 75.1 °C.
For the molecule `COC(=O)c1cccc(-c2ccc(NC(=O)[C@H]3O[C@H](CO)[C@@H](O)[C@H](O)[C@@H]3O)cc2)c1`, the EC90 in data set [1] was found to be 16000 nM.
With `Cc1cc(-c2ccc3cc[nH]c(=O)c3c2)ccc1[C@@H](O)[C@H]1O[C@H](CO)[C@@H](O)[C@H](O)[C@@H]1O`, the EC90 in [1] amounted to 8 nM. Also, the Tm in [2] stood at 77.5 °C. Moreover, the “fold change (FC)” value in the data set on Escherichia coli [7] amounted to 2.
`Cc1cc(-c2ccc3ccnc(N)c3c2)ccc1[C@@H](O)[C@H]1O[C@H](CO)[C@@H](O)[C@H](O)[C@@H]1O`: the 90% effect concentration (EC90) in data set [1] amounted to 6 nM. The Tm in data set [2] came to 77.7 °C. Moreover, the outcome with Escherichia coli [7] was Active.
For `COC(=O)c1cccc(-c2ccc(N[C@H]3O[C@H](CO)[C@@H](O)[C@H](O)[C@@H]3O)cc2)c1`, in data set [1], the EC90 worked out at 4000 nM.
The same measure, in the same setting: then `OC[C@H]1O[C@H](n2cc(-c3ccccc3)nn2)[C@@H](O)[C@@H](O)[C@@H]1O`, with 32000 nM.
On to `CNC(=O)c1cccc(-c2ccc(O[C@H]3O[C@H](COP(=O)(O)O)[C@@H](O)[C@H](O)[C@@H]3O)c(C)c2)c1`, for which the result in the data set with Escherichia coli [7] was Active.
On to `CNC(=O)c1cccc(-c2ccc([C@H](O)[C@H]3O[C@H](CO)[C@@H](O)[C@H](O)[C@@H]3O)cc2)c1`, for which the EC90 in [1] came to 24000 nM. For the same molecule, the Tm in data set [2] is 67.2 °C.
Regarding `CNC(=O)c1cccc(-c2ccc([C@@H](O)[C@H]3O[C@H](CO)[C@@H](O)[C@H](O)[C@@H]3O)cc2)c1`, the EC90 in data set [1] stood at 250 nM. The Tm in data set [2] was 72.8 °C.
As to `CNC(=O)c1cccc(-c2ccc(C[C@H]3O[C@H](CO)[C@@H](O)[C@H](O)[C@@H]3O)cc2)c1`, in [1], the EC90 came to 1000 nM.
For `CNC(=O)c1cccc(-c2ccc([C@@H](O)[C@H]3O[C@H](CO)[C@@H](O)[C@H](O)[C@@H]3O)c(C)c2)c1`, in [1], the EC90 is 31 nM. Also, in [2], the Tm came out at 75.4 °C. Moreover, the concentration at 8 h in data set [4] came out at 50 µM. Further, the Ratio in data set [16] was 1600; in data set [6] it was over 10. This molecule displayed a clearance in data set [5] of 34.9 mL/min/kg. In the data set on Escherichia coli [12], the “fold change (FC)” value is 3.
With `CNC(=O)c1cccc(-c2ccc(C[C@H]3O[C@H](CO)[C@@H](O)[C@H](O)[C@@H]3O)c(C)c2)c1`, the EC90 in data set [1] turned out to be 2000 nM.
On to `O=C(NC[C@H]1O[C@H](CO)[C@@H](O)[C@H](O)[C@@H]1O)c1ccc(Br)cc1`, for which the EC90 in data set [1] stood at 16000 nM.
